These results are taken from ChEMBL document CHEMBL3817768, “Identification of a Chemical Probe for Family VIII Bromodomains through Optimization of a Fragment Hit” (J Med Chem, 2016).

Molecules are shown by their SMILES. The source made the active and inactive calls. The rule behind the calls is not given here.

Series [1] deals with C2C12. The series is described as follows: Inhibition of differentiation in mouse C2C12 cells assessed as shortening of myotubes with lower nuclei at 500 nM to 50 uM by HRP-peroxidase-based immunocytochemistry relative to control. In kind it is functional, cell-based. The essentials:
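C2C12 myoblasts grown with compound through differentiation, normally seen within 48 hours. Scored by cell fusion into myotubes (myotube length, nuclei per myotube) and MyHC expression relative to controls; myogenin monitored as an early marker.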

For series [2], the target named is T1, SWI/SNF-related matrix-associated actin-dependent regulator of chromatin subfamily A member 2 (Homo sapiens, UniProt P51531). The series is described as follows: Binding affinity to human SMARC2A expressed in BL21 (DE3)-R3-BirA cells assessed as change in melting temperature at 10 uM by sypro-orange dye-based differential scanning fluorimetric analysis. In kind it is cell-based. In short, it runs like this: (§1)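 Thermal shift (DSF) screen of bromodomain proteins with compound at 10 μM; binding read as change in melting temperature (Tm shift).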

For series [3], the target named is T1, SWI/SNF-related matrix-associated actin-dependent regulator of chromatin subfamily A member 2. The series is described as follows: Binding affinity to human SMARC2B expressed in BL21 (DE3)-R3-BirA cells assessed as change in melting temperature at 10 uM by sypro-orange dye-based differential scanning fluorimetric analysis. In kind it is cell-based. The essentials: as §1

The nature of series [4]: Half life in PBS at pH 7.4 at 20 degC. In kind it is ADME. As to conditions: buffer.
Series [5] has as its system 786-0. The series is described as follows: Antiproliferative activity against human 786-0 cells at 0.1 to 10 uM incubated for 24 to 72 hrs by MTT assay. In kind it is functional, cell-based. The essentials:
(§2)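 Clear cell renal carcinoma lines (786-O with wild-type PB1 expression; Rcc4 with PB1 downregulation) treated with compound; proliferation read-out.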

Series [6] relates to RCC4. The series can be described thus: Antiproliferative activity against human RCC4 cells at 0.1 to 10 uM incubated for 24 to 72 hrs by MTT assay. In kind it is functional, cell-based. In short, it runs like this:
as §2

The subject of series [7] is C2C12. The series can be described thus: Cytotoxicity against mouse C2C12 cells assessed as cell viability up to 50 uM after 72 hrs by MTT assay. In kind it is cell-based. Conditions: c2c12, 72 h.
Series [8] in a line: Cytotoxicity against mouse C3H10T1/2 cells assessed as cell viability up to 50 uM after 72 hrs by MTT assay. In kind it is cell-based. As to conditions: c3h 10t1/2, 72 h.
The subject of series [9] is C2C12. The series can be described thus: Cytotoxicity against mouse C2C12 cells assessed as cell death at 100 uM after 72 hrs by MTT assay. In kind it is cell-based. Conditions: c2c12, 72 h.
Series [10] is described as follows: Cytotoxicity against mouse C3H10T1/2 cells assessed as cell death at 100 uM after 72 hrs by MTT assay. In kind it is cell-based. As to conditions: c3h 10t1/2, 72 h.
Series [11] concerns C2C12. The series can be described thus: Inhibition of differentiation in mouse C2C12 cells assessed as suppression of MyHC expression at 1 uM by HRP-peroxidase-based immunocytochemistry. In kind it is functional, cell-based. In short, it runs like this: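 C2C12 myoblasts grown with compound through differentiation, normally complete within 48 hours. Fusion into myotubes was scored, along with expression of the early marker myogenin and of myosin heavy chain (MyHC) in myotubes.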

For series [12], the system named is C3H 10T1/2. The series can be described thus: Inhibition of differentiation of mouse C3H10T1/2 cells to adipocytes assessed as lipid accumulation at 1 uM by oil red O staining-based assay. In kind it is functional, cell-based. In short, it runs like this: (§3)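 C3H10T1/2 mesenchymal cells induced toward adipocytes with an adipogenic cocktail in presence of compound. Lipid droplet accumulation visualized by Oil Red O staining.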

Series [13] concerns C3H 10T1/2. The series is described as follows: Inhibition of differentiation of mouse C3H10T1/2 cells to adipocytes assessed as lipid accumulation at 20 uM by oil red O staining-based assay. In kind it is functional, cell-based. In short, it runs like this: as §3
Series [14] is described as follows: Drug recovery in cell media after 1 week at 37 degC by HPLC analysis. Conditions: read-out: Drug recovery. In kind it is physicochemical.

T1 sequence (P51531 whole entry): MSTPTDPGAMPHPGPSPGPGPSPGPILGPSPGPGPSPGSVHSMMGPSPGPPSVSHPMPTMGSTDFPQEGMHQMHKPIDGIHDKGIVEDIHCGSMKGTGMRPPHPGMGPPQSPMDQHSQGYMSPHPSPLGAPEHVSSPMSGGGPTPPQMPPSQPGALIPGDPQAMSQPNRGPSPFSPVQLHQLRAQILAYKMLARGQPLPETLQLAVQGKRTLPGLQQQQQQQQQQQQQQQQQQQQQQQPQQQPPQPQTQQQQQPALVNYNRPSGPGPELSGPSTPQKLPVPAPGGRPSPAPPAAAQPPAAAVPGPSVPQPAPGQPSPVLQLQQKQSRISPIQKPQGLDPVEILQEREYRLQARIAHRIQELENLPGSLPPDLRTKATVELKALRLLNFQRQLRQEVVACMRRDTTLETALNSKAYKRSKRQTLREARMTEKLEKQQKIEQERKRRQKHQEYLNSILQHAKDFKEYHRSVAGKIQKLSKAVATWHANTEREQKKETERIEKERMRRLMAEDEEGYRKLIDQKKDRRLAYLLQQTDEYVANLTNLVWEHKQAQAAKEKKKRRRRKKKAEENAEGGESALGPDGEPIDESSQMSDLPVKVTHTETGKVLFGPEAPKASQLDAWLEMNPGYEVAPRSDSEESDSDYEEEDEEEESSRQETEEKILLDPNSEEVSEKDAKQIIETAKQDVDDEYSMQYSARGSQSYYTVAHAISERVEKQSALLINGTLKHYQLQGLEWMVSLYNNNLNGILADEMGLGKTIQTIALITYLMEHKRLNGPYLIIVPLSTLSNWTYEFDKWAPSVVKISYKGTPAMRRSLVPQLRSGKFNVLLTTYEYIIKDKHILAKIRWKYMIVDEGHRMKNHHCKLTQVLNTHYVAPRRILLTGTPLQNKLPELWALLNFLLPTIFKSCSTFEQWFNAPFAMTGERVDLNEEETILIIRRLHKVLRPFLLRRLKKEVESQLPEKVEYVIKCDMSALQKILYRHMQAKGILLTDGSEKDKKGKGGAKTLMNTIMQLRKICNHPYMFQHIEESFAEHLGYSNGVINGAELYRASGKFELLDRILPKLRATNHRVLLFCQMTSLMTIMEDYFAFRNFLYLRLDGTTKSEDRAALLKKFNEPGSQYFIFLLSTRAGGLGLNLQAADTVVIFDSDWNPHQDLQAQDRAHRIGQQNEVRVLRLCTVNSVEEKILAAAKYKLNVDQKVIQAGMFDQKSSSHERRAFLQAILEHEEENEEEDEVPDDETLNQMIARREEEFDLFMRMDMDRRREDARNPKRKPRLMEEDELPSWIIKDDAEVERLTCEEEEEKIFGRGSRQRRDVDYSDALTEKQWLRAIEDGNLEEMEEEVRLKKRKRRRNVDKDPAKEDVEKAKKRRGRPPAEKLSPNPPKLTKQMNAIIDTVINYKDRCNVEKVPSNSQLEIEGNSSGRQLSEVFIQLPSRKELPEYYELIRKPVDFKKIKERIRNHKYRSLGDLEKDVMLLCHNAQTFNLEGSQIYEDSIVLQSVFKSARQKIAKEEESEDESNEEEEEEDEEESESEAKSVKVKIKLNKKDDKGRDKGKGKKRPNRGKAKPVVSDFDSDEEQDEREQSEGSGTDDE

For the compound `O=C(/C=C/N1C[C@H]2C[C@@H]1CN2c1ccccn1)c1ccccc1O`, the inhibition result in series [1], in series [11], in series [12] and in series [13] was “Active” each time. The ΔTm in series [2] was found to be 8.2 °C; in series [3], 5 °C. Besides, the t1/2 in series [4] is more than 10.4 days. In addition, the outcome in [5] and in [6] was inactive. For the same compound, the Activity result is given as “Non-toxic” in series [7], “Non-toxic” in [8], 50% in series [9] and 50% in [10]. For the same compound, the remaining at 168 h in series [14] was more than 90%.
